Data set [1] addresses T1, Protein arginine N-methyltransferase 6 (Homo sapiens, UniProt Q96LA8). In words: Inhibition of human PRMT6 using [3H]SAM as donor and [3H]methylated biotin-labeled peptide as substrate by scintillation proximity assay. The following applies: read-out: IC50. The gist of the method:
(§1)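 Compound titrated into the reaction; 1 h enzyme–compound preincubation stated for PRMT6. Methylated peptide captured on streptavidin/scintillant-coated plates and counted (cpm). IC50 from concentration–response, triplicate, mean ± SD.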
Target sequence in this assay (Q96LA8 whole entry): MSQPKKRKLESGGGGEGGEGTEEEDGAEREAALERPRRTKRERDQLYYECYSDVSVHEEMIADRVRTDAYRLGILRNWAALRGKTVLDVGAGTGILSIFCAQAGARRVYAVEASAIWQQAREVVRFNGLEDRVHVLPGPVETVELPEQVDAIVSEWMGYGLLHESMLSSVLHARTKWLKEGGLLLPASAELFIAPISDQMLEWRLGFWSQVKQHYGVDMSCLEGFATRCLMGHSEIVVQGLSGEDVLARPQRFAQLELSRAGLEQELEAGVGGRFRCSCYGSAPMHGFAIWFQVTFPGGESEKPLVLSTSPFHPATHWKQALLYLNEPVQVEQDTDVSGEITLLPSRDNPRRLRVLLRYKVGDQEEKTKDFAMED

The target in data set [2] is T1, Protein arginine N-methyltransferase 6. As to the kind of experiment: Inhibition of PRMT6 (unknown origin) assessed as reduction in incorporation of [3H]-labeled methyl group into biotinylated substrate using [3H-SAM] at 10 uM incubated for 1 hr by scintillation proximity assay. The gist of the method:
(§2)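 Panel of 33 methyltransferases (22 PKMTs, 3 DNMTs, 8 PRMTs), each tested at 10 and 50 μM compound. Activity was read as ³H-methyl transfer from ³H-SAM in a radiometric assay done as previously described.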
Target sequence in this assay (Q96LA8 whole entry, looked up): as the sequence (Q96LA8 whole entry) above
In general terms: Scintillation proximity formats need no separation of bound from free tracer.

For data set [3] the target is unchanged. As to the kind of experiment: Time dependent inhibition of human PRMT6 pre-incubated for 1 to 30 mins using [3H]SAM as donor and [3H]methylated biotin-labeled peptide as substrate by scintillation proximity assay.
Target sequence in this assay (Q96LA8 whole entry, looked up): as the sequence (Q96LA8 whole entry) above
For data set [4] the target is unchanged. In words: […] inhibition of human PRMT6 pre-incubated for 1 to 30 mins using [3H]SAM as donor and [3H]methylated biotin-labeled peptide as substrate by scintillation proximity assay.
Target sequence in this assay (Q96LA8 whole entry, looked up): as the sequence (Q96LA8 whole entry) above
Data set [5] shares this target. In words: Covalent binding affinity to human PRMT6 assessed as covalent adduct. formation at 300 uM pre-incubated for 1 hr by mass spectrometry. The gist of the method: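 PRMT protein at 15 μM was incubated 1 h at room temperature with a 20-fold molar excess of inhibitor (300 μM). The reaction was quenched with 0.1% aqueous TFA, separated by HPLC (5–95% acetonitrile in water) and analysed by ESI time-of-flight LC/MS for protein–ligand adduct mass.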
Target sequence in this assay (Q96LA8 whole entry, looked up): as the sequence (Q96LA8 whole entry) above

For data set [6], the target named is T2, Protein arginine N-methyltransferase 1 (Homo sapiens, UniProt Q99873). As to the kind of experiment: Inhibition of human PRMT1 using [3H]SAM as donor and [3H]methylated biotin-labeled peptide as substrate by scintillation proximity assay.
Target sequence in this assay (Q99873 whole entry): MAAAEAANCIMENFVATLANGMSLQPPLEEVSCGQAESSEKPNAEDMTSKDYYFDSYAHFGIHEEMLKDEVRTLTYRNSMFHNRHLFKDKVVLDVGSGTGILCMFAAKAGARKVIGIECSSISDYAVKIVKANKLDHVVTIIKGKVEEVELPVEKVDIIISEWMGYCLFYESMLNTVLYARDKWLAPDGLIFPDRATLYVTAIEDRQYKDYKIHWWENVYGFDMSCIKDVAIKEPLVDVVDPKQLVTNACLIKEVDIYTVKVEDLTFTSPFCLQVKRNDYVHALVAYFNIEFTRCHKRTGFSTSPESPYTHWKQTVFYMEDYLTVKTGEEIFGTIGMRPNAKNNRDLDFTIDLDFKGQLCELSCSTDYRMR
For data set [7], the target named is T3, Protein arginine N-methyltransferase 3 (Homo sapiens, UniProt O60678). As to the kind of experiment: Inhibition of human PRMT3 using [3H]SAM as donor and [3H]methylated biotin-labeled peptide as substrate by scintillation proximity assay. The gist of the method: as §1
Target sequence in this assay (O60678 whole entry): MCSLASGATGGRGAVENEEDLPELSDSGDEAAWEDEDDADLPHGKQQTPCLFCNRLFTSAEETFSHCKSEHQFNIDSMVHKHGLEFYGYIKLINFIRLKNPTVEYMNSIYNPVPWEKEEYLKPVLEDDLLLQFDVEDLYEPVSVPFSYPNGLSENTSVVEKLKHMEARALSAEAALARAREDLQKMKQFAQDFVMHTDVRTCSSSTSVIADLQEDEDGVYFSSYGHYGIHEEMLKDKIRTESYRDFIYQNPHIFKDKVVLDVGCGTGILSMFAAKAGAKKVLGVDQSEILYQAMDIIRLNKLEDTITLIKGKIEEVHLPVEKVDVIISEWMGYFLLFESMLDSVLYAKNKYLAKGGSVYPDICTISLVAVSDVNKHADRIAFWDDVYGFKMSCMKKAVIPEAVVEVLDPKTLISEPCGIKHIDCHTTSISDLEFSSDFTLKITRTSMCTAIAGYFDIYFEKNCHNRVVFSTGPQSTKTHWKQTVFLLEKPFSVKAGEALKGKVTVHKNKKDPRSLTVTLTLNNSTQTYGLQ
Data set [8] has as its target T4, Histone-arginine methyltransferase CARM1 (Homo sapiens, UniProt Q86X55).
T4 sequence (Q86X55 whole entry): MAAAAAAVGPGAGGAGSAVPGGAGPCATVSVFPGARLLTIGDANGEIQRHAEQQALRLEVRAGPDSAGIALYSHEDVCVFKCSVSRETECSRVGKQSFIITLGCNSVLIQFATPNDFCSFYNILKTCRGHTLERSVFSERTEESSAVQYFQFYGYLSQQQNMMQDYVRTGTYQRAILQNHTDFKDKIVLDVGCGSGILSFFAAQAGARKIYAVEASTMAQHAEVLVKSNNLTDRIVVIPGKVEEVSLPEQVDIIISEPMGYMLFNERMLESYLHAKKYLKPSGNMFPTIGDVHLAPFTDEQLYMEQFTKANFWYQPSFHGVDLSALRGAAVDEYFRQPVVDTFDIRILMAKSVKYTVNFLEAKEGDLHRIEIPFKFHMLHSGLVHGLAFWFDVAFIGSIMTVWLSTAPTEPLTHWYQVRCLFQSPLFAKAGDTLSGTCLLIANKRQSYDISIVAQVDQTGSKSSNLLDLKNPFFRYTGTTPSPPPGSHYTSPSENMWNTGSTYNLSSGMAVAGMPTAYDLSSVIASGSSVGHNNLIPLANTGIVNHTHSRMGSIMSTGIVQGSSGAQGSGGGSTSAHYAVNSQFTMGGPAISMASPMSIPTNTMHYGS
As to the kind of experiment: Inhibition of human PRMT4 using [3H]SAM as donor and [3H]methylated biotin-labeled peptide as substrate by scintillation proximity assay. In a few lines:
as §1

Data set [9] deals with T5, Protein arginine N-methyltransferase 8 (Homo sapiens, UniProt Q9NR22). In words: Inhibition of human PRMT8 using [3H]SAM as donor and [3H]methylated biotin-labeled peptide as substrate by scintillation proximity assay. In a few lines:
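Radiometric SPA: ³H-methyl transfer from ³H-SAM to biotin-labeled peptide, captured on streptavidin/scintillant-coated plate, counts per minute read; substrate and cofactor each at their Km for the enzyme; compound titrated; IC50 from triplicate determinations, mean ± SD.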
Target sequence in this assay (Q9NR22 whole entry): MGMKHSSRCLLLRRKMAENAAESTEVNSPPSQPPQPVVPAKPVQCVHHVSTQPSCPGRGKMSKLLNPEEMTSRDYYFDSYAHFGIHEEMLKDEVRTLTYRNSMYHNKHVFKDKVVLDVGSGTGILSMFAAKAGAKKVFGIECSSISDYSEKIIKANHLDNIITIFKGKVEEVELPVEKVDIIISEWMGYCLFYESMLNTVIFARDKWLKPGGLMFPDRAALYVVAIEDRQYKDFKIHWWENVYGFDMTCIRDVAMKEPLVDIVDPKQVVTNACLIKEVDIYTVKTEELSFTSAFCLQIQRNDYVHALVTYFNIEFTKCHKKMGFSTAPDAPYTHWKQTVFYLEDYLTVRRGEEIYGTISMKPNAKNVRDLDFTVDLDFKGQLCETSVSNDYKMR

For data set [10], the target named is T1, Protein arginine N-methyltransferase 6. As to the kind of experiment: Inhibition of Flag-tagged PRMT6 (unknown origin) expressed in HEK293 cells at 0.1 to 10 uM incubated for 20 hrs assessed as reduction in H3R2me2a levels. The format is cell-based.
Target sequence in this assay (Q96LA8 whole entry, looked up): as the sequence (Q96LA8 whole entry) above
Data set [11] has as its target T2, Protein arginine N-methyltransferase 1. As to the kind of experiment: Inhibition of PRMT1 in human MCF7 cells assessed as reduction in H4R3me2a levels incubated for 2 days by fluorescence based assay. The format is cell-based. In a few lines: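 MCF7 cells with endogenous PRMT1 were treated with compound for 2 days, with MS023 (1 μM) as positive control. The H4R3me2a fluorescence signal was normalized to H4 and fitted nonlinearly to give IC50.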

The target of data set [12] is T3, Protein arginine N-methyltransferase 3. As to the kind of experiment: Inhibition of PRMT3 (unknown origin) expressed in HEK293T cells were co-transfected with GFP-tagged histone H4 peptide assessed as reduction in H4R3 arginine asymmetric dimethylation at 0.2 to 20 uM incubated for 20 hrs. The format is cell-based.
Target sequence in this assay (O60678 2-531 limits assumed): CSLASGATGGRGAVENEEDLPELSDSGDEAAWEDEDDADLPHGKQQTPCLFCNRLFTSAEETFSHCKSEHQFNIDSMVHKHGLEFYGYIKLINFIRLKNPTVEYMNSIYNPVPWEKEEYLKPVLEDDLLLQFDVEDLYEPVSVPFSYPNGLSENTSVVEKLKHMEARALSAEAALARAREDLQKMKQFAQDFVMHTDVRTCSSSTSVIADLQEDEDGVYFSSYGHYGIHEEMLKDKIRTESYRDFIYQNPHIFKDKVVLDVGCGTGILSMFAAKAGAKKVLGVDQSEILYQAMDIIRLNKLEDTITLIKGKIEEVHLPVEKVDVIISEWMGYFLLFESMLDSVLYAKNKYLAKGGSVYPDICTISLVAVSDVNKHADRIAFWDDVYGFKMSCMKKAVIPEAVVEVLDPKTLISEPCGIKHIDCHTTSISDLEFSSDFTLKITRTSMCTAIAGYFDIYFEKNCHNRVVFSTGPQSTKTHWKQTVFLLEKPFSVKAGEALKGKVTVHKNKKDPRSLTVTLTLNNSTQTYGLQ
Data set [13] has as its target T6, Histone-arginine methyltransferase CARM1 (Homo sapiens) (UniProt Q86X55).
T6 sequence (whole entry): T4 sequence (Q86X55 whole entry)
In words: Inhibition of PRMT4 in human MCF7 cells assessed as reduction in BAF155 asymmetric dimethylation at 0.2 to 20 uM incubated for 2 days. In kind it is cell-based.

Another data set concerns MCF7. As to the kind of experiment: Toxicity in human MCF7 cells assessed as reduction in cell viability up to 20 uM incubated for 3 days by CCK8 assay. In kind it is cell-based. As to conditions: mcf7, 72 h. In a few lines: (§3)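 Cells seeded 1×10^4 per well in triplicate, treated after 24 h with serial dilutions from 20 μM for 3 days; CCK-8 (WST-8) added, 4 h at 37 °C, absorbance at 450 nm; mean ± SD of three replicate experiments.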
(In general: Formazan colour is commonly taken as a measure of viable cells.)

The test system of a further data set is PNT2. In words: Toxicity in human PNT2 cells assessed as reduction in cell viability up to 20 uM incubated for 3 days by CCK8 assay. In kind it is cell-based. The following applies: pnt2, 72 h. The gist of the method: as §3
In the next data set the test system is HEK-293T. In words: Toxicity in HEK293T cells assessed as reduction in cell viability up to 20 uM incubated for 3 days by CCK8 assay. The format is cell-based. The following applies: human, 72 h. The gist of the method: as §3
Data set [14] concerns the target T3, Protein arginine N-methyltransferase 3. As to the kind of experiment: Inhibition of PRMT3 (unknown origin) assessed as reduction in incorporation of [3H]-labeled methyl group into biotinylated substrate using [3H-SAM] at 10 uM incubated for 1 hr by scintillation proximity assay. The gist of the method: as §2
Target sequence in this assay (O60678 2-531 limits assumed): as above
Data set [15] has as its target T6, Histone-arginine methyltransferase CARM1 (Homo sapiens). As to the kind of experiment: Inhibition of PRMT4 (unknown origin) assessed as reduction in incorporation of [3H]-labeled methyl group into biotinylated substrate using [3H-SAM] at 10 uM incubated for 1 hr by scintillation proximity assay. In a few lines: as §2
In data set [16] the target is T5, Protein arginine N-methyltransferase 8. In words: Inhibition of PRMT8 (unknown origin) assessed as reduction in incorporation of [3H]-labeled methyl group into biotinylated substrate using [3H-SAM] at 10 uM incubated for 1 hr by scintillation proximity assay. In a few lines: as §2
Target sequence in this assay (Q9NR22 2-394 limits assumed): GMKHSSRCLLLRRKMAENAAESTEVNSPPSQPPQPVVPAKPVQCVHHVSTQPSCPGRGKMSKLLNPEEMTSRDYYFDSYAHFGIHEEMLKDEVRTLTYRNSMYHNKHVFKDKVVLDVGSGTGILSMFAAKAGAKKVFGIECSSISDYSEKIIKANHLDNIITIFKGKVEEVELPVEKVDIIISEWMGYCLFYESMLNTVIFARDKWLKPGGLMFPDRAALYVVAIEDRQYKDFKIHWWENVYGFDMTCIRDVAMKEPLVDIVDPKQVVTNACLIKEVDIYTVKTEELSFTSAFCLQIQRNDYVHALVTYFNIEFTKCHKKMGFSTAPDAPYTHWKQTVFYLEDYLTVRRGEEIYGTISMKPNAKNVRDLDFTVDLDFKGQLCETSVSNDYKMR
In data set [17] the target is T3, Protein arginine N-methyltransferase 3. In words: Inhibition of PRMT3 (unknown origin) assessed as reduction in incorporation of [3H]-labeled methyl group into biotinylated substrate using [3H-SAM] at 50 uM incubated for 1 hr by scintillation proximity assay relative to control. In a few lines:
as §2
Target sequence in this assay (O60678 2-531 limits assumed): as the sequence (O60678 2-531 limits assumed) above

In data set [18] the target is T6, Histone-arginine methyltransferase CARM1 (Homo sapiens). As to the kind of experiment: Inhibition of PRMT4 (unknown origin) assessed as reduction in incorporation of [3H]-labeled methyl group into biotinylated substrate using [3H-SAM] at 50 uM incubated for 1 hr by scintillation proximity assay relative to control. The gist of the method: as §2
For data set [19], the target named is T1, Protein arginine N-methyltransferase 6. As to the kind of experiment: Inhibition of PRMT6 (unknown origin) assessed as reduction in incorporation of [3H]-labeled methyl group into biotinylated substrate using [3H-SAM] at 50 uM incubated for 1 hr by scintillation proximity assay relative to control. In a few lines:
as §2
Target sequence in this assay (Q96LA8 whole entry, looked up): as the sequence (Q96LA8 whole entry) above

The target of data set [20] is T5, Protein arginine N-methyltransferase 8. As to the kind of experiment: Inhibition of PRMT8 (unknown origin) assessed as reduction in incorporation of [3H]-labeled methyl group into biotinylated substrate using [3H-SAM] at 50 uM incubated for 1 hr by scintillation proximity assay relative to control. The gist of the method: as §2
Target sequence in this assay (Q9NR22 2-394 limits assumed): as the sequence (Q9NR22 2-394 limits assumed) above
Data set [21] is described as follows: Inhibition of type 1 PRMT (unknown origin). Also noted: species or system Homo sapiens.
Data set [22] has as its target T1, Protein arginine N-methyltransferase 6. In words: Inhibition of Flag-tagged PRMT6 (unknown origin) expressed in HEK293 cells at 2 uM incubated for 20 hrs assessed as reduction in H3R2me2a levels. The format is cell-based.
The target of data set [23] is T3, Protein arginine N-methyltransferase 3. As to the kind of experiment: Inhibition of PRMT3 (unknown origin) expressed in HEK293T cells were co-transfected with GFP-tagged histone H4 peptide assessed as reduction in H4R3 arginine asymmetric dimethylation at 2.2 to 20 uM incubated for 20 hrs. The format is cell-based.
Target sequence in this assay (O60678 2-531 limits assumed): as the sequence (O60678 2-531 limits assumed) above
Data set [24] deals with T6, Histone-arginine methyltransferase CARM1 (Homo sapiens). As to the kind of experiment: Inhibition of PRMT4 in human MCF7 cells assessed as reduction in BAF155 asymmetric dimethylation at 2.2 to 20 uM incubated for 2 days. The format is cell-based.
Data set [25] shares this target. In words: Inhibition of PRMT4 in human MCF7 cells assessed as reduction in BAF155 asymmetric dimethylation at 2 uM incubated for 2 days. The format is cell-based.

Active and inactive are the calls of the source. The calls are words filed in the database; no cut-off is given here. Where only a bound is given, the exact number is not on record here.

What is called IC50 is the concentration at which inhibition is half-maximal. The inhibition is the drop in the measured response relative to a control, in per cent.

For `CCC(=O)Nc1cccc(-c2c[nH]cc2CN(C)CCN)c1`, the IC50 came to 0.028 µM in [1]; 0.17 µM in data set [6]; 15 µM in data set [7]; 2 µM in data set [8]; 0.13 µM in data set [9]; 6.7 µM in [11]. The inhibition in [2] was greater than 40%; in data set [11], “Dose-dependent effect”; in data set [14], greater than 40%; in data set [15], greater than 40%; in data set [16], greater than 40%; in [17], greater than 80%. In addition, the inhibition in data set [18], in data set [19] and in [20] was greater than 80% each time. Further, the TDI entry in data set [3] is “inactive”. Further, the inhibition result in data set [4] and in data set [10] was “Active” throughout. In addition, the outcome in data set [5] was inactive. Also, the inhibition result in data set [12] and in [13] was “inactive” each time. Further, the Activity entry with MCF7, with PNT2 and with HEK-293T was “Non-Toxic” in each case.
With `CC(C)Oc1ccc(-c2c[nH]cc2CN(C)CCN)cc1`, the IC50 in data set [21] was in the range of 0.004 to 0.119 µM. In addition, the inhibition result in data set [22] was “Active”.
Consider `C=CC(=O)Nc1cccc(-c2c[nH]cc2CN(C)CCO)c1`, for which the IC50 in data set [1] was 9.8 µM; in [7] it was greater than 200 µM; in data set [8], 51 µM; in [9] it was 23 µM. Also, the inhibition worked out at 50% in [2] and 80% in data set [19]. Moreover, in data set [5], the result was inactive. Further, the inhibition result in [10], in [23] and in data set [24] was “inactive” in each case. In addition, the Activity entry with MCF7, with PNT2 and in the data set with HEK-293T was “Non-Toxic” each time.
As to `CNCCN1CCC(c2cc(CN(C)C(=O)c3cccc(Oc4ccccc4)c3)ccn2)CC1`, the inhibition result in data set [25] was “Active”.

Source of the values: ChEMBL document CHEMBL4342528, “Discovery of a First-in-Class Protein Arginine Methyltransferase 6 (PRMT6) Covalent Inhibitor” (J Med Chem, 2020).
